The IC50 is the midpoint of a concentration-inhibition curve.

Where only a bound is given, the exact number is not on record here.

One assay concerns the target Endochitinase B1 (Aspergillus fumigatus, UniProt Q873X9). Briefly: Inhibition of Aspergillus fumigatus ChitinaseB1 expressed in Escherichia coli using 4-methyumbelliferyl-beta-B-N,N'-diacetylchitobiose after 10 mins. Put shortly: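 Recombinant AfChiB1, expressed and purified as reported earlier, assayed with fluorogenic 4MU-GlcNAc2 substrate. IC50 obtained from triplicate measurements at each inhibitor concentration.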

Assay [1] addresses Acidic mammalian chitinase (Mus musculus, UniProt Q91XA9). Briefly: Inhibition of AMCase in BALB/c mouse lung homogenate using 4-methyumbelliferyl-beta-B-N,N'-diacetylchitobiose after 10 mins. Put shortly: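 AMCase activity taken from lung homogenate of female BALB/C mice; 100 mg lung lobe tissue homogenized in HBSS. Substrate 4MU-GlcNAc2, fluorogenic 4-methylumbelliferone release. IC50 from triplicate measurements at each inhibitor concentration.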

Assay [2] is described as follows: Inhibition of human chitotriosidase using 4-methyumbelliferyl-beta-B-N,N'-triacetylchitotriose as substrate after 10 mins. In outline: (§1)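 Enzymes (AfChiA1; human chitotriosidase) expressed and purified as reported earlier, assayed with fluorogenic 4MU-GlcNAc3 substrate. IC50 from triplicate measurements at each inhibitor concentration.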
For another assay, the target named is T1, Endochitinase A1 (Aspergillus fumigatus, UniProt Q873Y0).
T1 sequence (Q873Y0 whole entry): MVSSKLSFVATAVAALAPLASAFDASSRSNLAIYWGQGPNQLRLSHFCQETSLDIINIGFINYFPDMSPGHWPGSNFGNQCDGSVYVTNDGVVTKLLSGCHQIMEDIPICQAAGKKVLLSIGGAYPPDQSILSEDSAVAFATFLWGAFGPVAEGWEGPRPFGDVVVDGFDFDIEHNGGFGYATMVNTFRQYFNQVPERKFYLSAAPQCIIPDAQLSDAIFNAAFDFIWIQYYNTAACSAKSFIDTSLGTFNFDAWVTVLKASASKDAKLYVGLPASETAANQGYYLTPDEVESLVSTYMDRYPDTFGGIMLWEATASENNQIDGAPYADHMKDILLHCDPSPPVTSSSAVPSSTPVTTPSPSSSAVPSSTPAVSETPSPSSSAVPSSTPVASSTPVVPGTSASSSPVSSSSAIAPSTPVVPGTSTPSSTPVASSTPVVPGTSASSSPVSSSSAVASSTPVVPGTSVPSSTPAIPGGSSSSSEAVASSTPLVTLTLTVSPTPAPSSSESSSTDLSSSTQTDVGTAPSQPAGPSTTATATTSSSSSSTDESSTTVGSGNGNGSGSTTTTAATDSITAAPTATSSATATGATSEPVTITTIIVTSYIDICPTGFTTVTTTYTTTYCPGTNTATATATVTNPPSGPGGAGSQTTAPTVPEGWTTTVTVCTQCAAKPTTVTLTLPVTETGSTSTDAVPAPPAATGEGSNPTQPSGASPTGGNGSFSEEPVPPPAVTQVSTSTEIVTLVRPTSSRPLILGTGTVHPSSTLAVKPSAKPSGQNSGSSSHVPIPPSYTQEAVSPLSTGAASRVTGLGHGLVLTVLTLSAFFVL
Kind of assay: Inhibition of Aspergillus fumigatus chitinaseA1 using 4-methyumbelliferyl-beta-B-N,N'-triacetylchitotriose as substrate after 10 mins. In outline: as §1

Sequence of Acidic mammalian chitinase (Q91XA9 whole entry): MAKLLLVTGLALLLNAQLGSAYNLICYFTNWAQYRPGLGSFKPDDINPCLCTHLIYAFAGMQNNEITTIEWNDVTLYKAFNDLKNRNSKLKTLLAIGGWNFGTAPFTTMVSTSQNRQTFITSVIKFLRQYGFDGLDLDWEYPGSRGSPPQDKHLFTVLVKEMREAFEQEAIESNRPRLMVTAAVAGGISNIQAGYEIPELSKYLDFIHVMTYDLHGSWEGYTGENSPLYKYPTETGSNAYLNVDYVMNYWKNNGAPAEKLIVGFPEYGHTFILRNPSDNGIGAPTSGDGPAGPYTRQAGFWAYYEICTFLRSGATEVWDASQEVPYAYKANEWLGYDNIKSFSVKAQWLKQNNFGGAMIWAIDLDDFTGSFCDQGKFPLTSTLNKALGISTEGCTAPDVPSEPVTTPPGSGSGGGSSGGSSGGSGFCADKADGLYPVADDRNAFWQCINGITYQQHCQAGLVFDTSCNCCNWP

As to `Cn1cnc2c1c(=O)n(CCn1c(=O)c3c(ncn3C)n(C)c1=O)c(=O)n2C` [BISDIONIN B], the IC50 was 4.8 µM on Endochitinase B1, 90 µM in assay [1], 110 µM in assay [2] and > 1 mM against Endochitinase A1.
The matching figures for `Cn1cnc2c1c(=O)n(CCCn1c(=O)c3c(ncn3C)n(C)c1=O)c(=O)n2C` [BISDIONIN C]: 0.2 µM, 3.4 µM, 8.3 µM and > 1 mM.
On to `Cn1cnc2c1c(=O)n(CCCCn1c(=O)c3c(ncn3C)n(C)c1=O)c(=O)n2C` [BISDIONIN D], for which the figures for the IC50 (on Endochitinase B1; in assay [2]; against Endochitinase A1) were 9 µM, 91 µM and > 1 mM, respectively.
On to `Cn1cnc2c1c(=O)n(CCCCCn1c(=O)c3c(ncn3C)n(C)c1=O)c(=O)n2C` [BISDIONIN E], for which the values for the concentration for half-maximal inhibition (IC50) (at Endochitinase B1; in assay [2]; against Endochitinase A1) were 5.7 µM, 260 µM and 0.82 mM, respectively.

Source of the values: ChEMBL document CHEMBL2057153, “Bisdionin C-a rationally designed, submicromolar inhibitor of family 18 chitinases” (ACS Med Chem Lett, 2011).
